Measurements from ChEMBL document CHEMBL1147105, “In vitro and in vivo activities of PD 0305970 and PD 0326448, new bacterial gyrase/topoisomerase inhibitors with potent antibacterial activities versus multidrug-resistant gram-positive and fastidious organism groups” (2007).

Key:
Enterococcus faecium = experiment: Antibacterial activity against VanB-resistant Enterococcus faecium; type: functional
How it was run: (§1)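 Broth microdilution MIC per CLSI guidelines, incubated at 35°C. Cation-adjusted Mueller-Hinton broth for nonfastidious organisms and staphylococci. Streptococci tested in the same broth with 3% lysed horse blood. Anaerobes tested in supplemented Brucella broth inside an anaerobe chamber (5% CO2, 5% H2, 90% N2), read after 48 h. Strains were mainly recent clinical isolates with confirmed identity.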

Corynebacterium sp. = experiment: Antibacterial activity against Corynebacterium sp.; type: functional
How it was run: (§2)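 Broth microdilution MIC following CLSI guidelines, in cation-adjusted Mueller-Hinton broth containing 3% lysed horse blood, incubated at 35°C. Clinical isolates with identity confirmed. Reported as MIC range, MIC50 and MIC90.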

Moraxella catarrhalis = experiment: Antibacterial activity against beta-lactamase positive Moraxella catarrhalis; type: functional
Citrobacter koseri = experiment: Antibacterial activity against Citrobacter diversus; type: functional
How it was run: (§3)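 Broth microdilution MIC following CLSI guidelines, in cation-adjusted Mueller-Hinton broth, incubated at 35°C. Recent clinical isolates and reference strains, with identity confirmed by automated and standard microbiological methods. Results reported as MIC range, MIC50 and MIC90.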

Citrobacter freundii = experiment: Antibacterial activity against Citrobacter freundii; type: functional; how it was run: as §3
Klebsiella aerogenes = experiment: Antibacterial activity against Enterobacter aerogenes; type: functional; how it was run: as §3
Enterobacter cloacae = experiment: Antibacterial activity against Enterobacter cloacae; type: functional; how it was run: as §3
Escherichia coli = experiment: Antibacterial activity against Escherichia coli; type: functional; how it was run: as §3
Klebsiella oxytoca = experiment: Antibacterial activity against Klebsiella oxytoca; type: functional; how it was run: as §3
Klebsiella pneumoniae = experiment: Antibacterial activity against beta-lactamase positive Klebsiella pneumoniae; type: functional
How it was run: (§4)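 MIC by CLSI broth microdilution for nonfastidious organisms, in cation-adjusted Mueller-Hinton broth incubated at 35°C.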

Morganella morganii = experiment: Antibacterial activity against Morganella morganii; type: functional; how it was run: as §3
Proteus vulgaris = experiment: Antibacterial activity against Proteus vulgaris; type: functional; how it was run: as §3
Salmonella typhimurium = experiment: Antibacterial activity against Salmonella enterica serovar Typhimurium; type: functional, Salmonella enterica subsp. enterica serovar Typhimurium; how it was run: as §3
Actinomyces sp. = experiment: Antibacterial activity against Actinomyces sp.; type: functional
[1] = tested on: Peptostreptococcus anaerobius; experiment: Antibacterial activity against Peptostreptococcus anaerobius; type: functional
How it was run: (§5)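 Anaerobic broth microdilution MIC following CLSI guidelines, in supplemented Brucella broth. Run in an anaerobe chamber under 5% CO2, 5% H2 and 90% N2 at 35°C, and read after 48 h. Reported as MIC range, MIC50 and MIC90.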

Clostridium perfringens = experiment: Antibacterial activity against Clostridium perfringens; type: functional; how it was run: as §1
Clostridioides difficile = experiment: Antibacterial activity against Clostridium difficile; type: functional; how it was run: as §5
[2] = tested on: Bacteroides thetaiotaomicron; experiment: Antibacterial activity against Bacteroides thetaiotaomicron; type: functional; how it was run: as §5
Bacteroides fragilis = experiment: Antibacterial activity against Bacteroides fragilis; type: functional; how it was run: as §5
Staphylococcus aureus [3] = experiment: Antibacterial activity against oxacillin-susceptible Staphylococcus aureus; type: functional; how it was run: as §4
Staphylococcus aureus [4] = experiment: Antibacterial activity against oxacillin-resistant Staphylococcus aureus; type: functional; how it was run: as §1
Staphylococcus aureus [5] = experiment: Antibacterial activity against oxacillin and levofloxacin-resistant Staphylococcus aureus; type: functional; how it was run: as §1
[6] = tested on: Staphylococcus epidermidis; experiment: Antibacterial activity against oxacillin-susceptible Staphylococcus epidermidis; type: functional; how it was run: as §4
[7] = tested on: Staphylococcus epidermidis; experiment: Antibacterial activity against oxacillin-resistant Staphylococcus epidermidis; type: functional; how it was run: as §1
[8] = tested on: Staphylococcus saprophyticus; experiment: Antibacterial activity against Staphylococcus saprophyticus; type: functional; how it was run: as §3
Alloiococcus otitis = experiment: Antibacterial activity against Alloiococcus otitidis; type: functional
How it was run: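 MIC by broth microdilution following CLSI guidelines, in cation-adjusted Mueller-Hinton broth with 3% lysed horse blood. Incubated at 35°C and read after 48 h. Reported as MIC range, MIC50 and MIC90.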

Streptococcus agalactiae = experiment: Antibacterial activity against Streptococcus agalactiae; type: functional; how it was run: as §2
Streptococcus equinus = experiment: Antibacterial activity against Streptococcus bovis; type: functional
How it was run: (§6)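 Broth microdilution MIC following CLSI guidelines, in cation-adjusted Mueller-Hinton broth with 3% lysed horse blood. Plates incubated at 35°C. Clinical isolates and reference strains, with identity confirmed by standard microbiological methods.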

Streptococcus pneumoniae = experiment: Antibacterial activity against penicillin-susceptible Streptococcus pneumoniae; type: functional; how it was run: as §1
Anaerococcus prevotii = experiment: Antibacterial activity against Peptostreptococcus prevotii; type: functional; how it was run: as §5
Hoylesella oralis = experiment: Antibacterial activity against Prevotella oralis; type: functional; how it was run: as §5
Streptococcus salivarius = experiment: Antibacterial activity against Streptococcus salivarius; type: functional; how it was run: as §6
[9] = tested on: Parabacteroides distasonis; experiment: Antimicrobial activity against Bacteroides distasonis; type: functional
How it was run: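 Anaerobic broth microdilution MIC following CLSI guidelines, in supplemented Brucella broth. Incubated at 35°C in a chamber under 5% CO2, 5% H2 and 90% N2. Read after 48 h.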

Cc1c(N2CC[C@@H]([C@H](C)N)C2)c(F)cc2c(=O)[nH]c(=O)n(C3CC3)c12
8 µg/mL: MIC90 (Citrobacter koseri) | MIC50 (Citrobacter freundii) | MIC50 (Klebsiella aerogenes) | MIC90 (Escherichia coli) | MIC50 (Klebsiella pneumoniae) | MIC90 (Clostridium perfringens) | MIC90 (Clostridioides difficile) | MIC50 (Bacteroides fragilis)
0.5 µg/mL: MIC50 (Corynebacterium sp.) | MIC50 (Moraxella catarrhalis) | MIC90 (Moraxella catarrhalis) | MIC90 (Staphylococcus aureus [4]) | MIC90 [8] | MIC50 (Hoylesella oralis)
1 µg/mL: MIC (Enterococcus faecium) | MIC90 (Corynebacterium sp.) | MIC (Actinomyces sp.) | MIC50 (Staphylococcus aureus [5])
0.06 µg/mL: MIC [1] | MIC50 (Streptococcus equinus) | MIC90 (Streptococcus equinus) | MIC90 (Streptococcus pneumoniae) | MIC (Anaerococcus prevotii) | MIC90 (Streptococcus salivarius)
> 64 µg/mL: MIC90 (Citrobacter freundii)
0.25 µg/mL: MIC50 (Staphylococcus aureus [3]) | MIC90 (Staphylococcus aureus [3]) | MIC50 (Staphylococcus aureus [4]) | MIC50 [7] | MIC90 [7]
2 µg/mL: MIC50 (Citrobacter koseri) | MIC50 (Enterobacter cloacae) | MIC50 (Escherichia coli) | MIC50 (Klebsiella oxytoca) | MIC50 (Morganella morganii) | MIC (Proteus vulgaris) | MIC50 (Salmonella typhimurium) | MIC50 (Clostridium perfringens) | MIC50 (Clostridioides difficile) | MIC90 (Hoylesella oralis)
0.03 µg/mL: MIC90 (Streptococcus agalactiae) | MIC50 (Streptococcus pneumoniae) | MIC50 (Streptococcus salivarius)
0.125 µg/mL: MIC [6] | MIC50 [8]
64 µg/mL: MIC90 (Klebsiella aerogenes) | MIC90 (Klebsiella pneumoniae)
32 µg/mL: MIC90 (Morganella morganii) | MIC90 [2] | MIC90 [9]
0.008 µg/mL: MIC50 (Alloiococcus otitis) | MIC90 (Alloiococcus otitis)
16 µg/mL: MIC90 (Enterobacter cloacae) | MIC90 (Klebsiella oxytoca) | MIC50 [2] | MIC90 (Bacteroides fragilis) | MIC50 [9]
0.015 µg/mL: MIC50 (Streptococcus agalactiae)
4 µg/mL: MIC90 (Salmonella typhimurium) | MIC90 (Staphylococcus aureus [5])
